Screening results deposited in PubChem BioAssay by several laboratories.
Sampled rows, rich in hits. Any-hit rate of the full collection: about 12%.
Cl transport mod = modulators of human KCC2 chloride dependent transport; hit rate 2.2% among 190,000; B-score of Tl+ flux slope (higher = more flux/activation; lower = inhibition) at 10 µM; AID 1456; KCC2 cells, thallium flux FluoZin-2 fluorescence; Q9H2X9;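 active = thallium flux slope and its plate-corrected score both differing from the plate sample mean at a set confidence after two filtering rounds, in either direction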;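 note: slope of fluorescence scaled to starting intensity during 10 to 20 s after thallium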
WT yeast gro inh = growth inhibition of WT yeast, mitochondrial fusion screen; hit rate 2.1% among 190,000; inhibition, % at 10 µM; mitochondrial fusion phenotypic screen, WT strain; in the data active = inhibition above about 58%; tested in S. cerevisiae
Diaph act CS = counter-screen for diaphorase-based assays: diaphorase activators and chemical reducers; Diaphorase/resazurin coupled assay, resorufin fluorescence, 16 min; active compounds read high; 1 = vehicle wells, 0 = NADH-free wells; activation factor at 20 µM; hit rate 0.005% among 190,000;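 active = diaphorase activity raised at least twofold by the compound at 20 µM; inactive = activation factor below 2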
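test system = bacterial diaphorase enzyme (C. kluyveri) | quantity = enzyme 0.07 U/mL final | reagent = NADH substrate 0.114 mM plus resazurin dye 0.1 mM, final | incubation = 16 min enzyme reaction, ambient temperature | buffer or medium = HEPES pH 7.4 buffer with MgCl2 and Tween 20 | signal = fluorescence of resorufin, 544 nm excitation, 590 nm emission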
ROMK primary = modulators of human ROMK potassium channel; B-score at 10 µM; hit rate 2% among 130,000; Tet-inducible ROMK, thallium flux fluorescence; actives lie on both sides; AID 1918; P48048;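 active = signal ratio slope over the read window, or its plate-corrected B-score, at least 3 SD from the plate mean, either direction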;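 note: B-score of the F/F0 ratio slope over 7 to 12 s after thallium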
Target sequence (P48048 whole entry, looked up): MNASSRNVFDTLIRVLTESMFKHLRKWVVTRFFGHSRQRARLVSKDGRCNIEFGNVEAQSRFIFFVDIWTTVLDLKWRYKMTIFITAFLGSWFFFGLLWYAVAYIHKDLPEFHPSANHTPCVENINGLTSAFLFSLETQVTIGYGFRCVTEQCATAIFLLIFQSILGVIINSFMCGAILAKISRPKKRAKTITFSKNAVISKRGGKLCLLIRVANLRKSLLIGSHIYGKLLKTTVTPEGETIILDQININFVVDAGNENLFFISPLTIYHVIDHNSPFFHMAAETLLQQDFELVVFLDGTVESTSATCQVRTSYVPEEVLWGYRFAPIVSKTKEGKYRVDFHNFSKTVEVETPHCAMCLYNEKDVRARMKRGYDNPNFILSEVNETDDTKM
Lmaj promast = reduces viability of Leishmania major promastigotes | resazurin fluorescence viability | inhibition, % at 10 µM | hit rate 9% among 200,000; in the data active = inhibition above about 50%;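 note: promastigotes grown with compound for 44 hours at 28 °C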
Diaphorase inh = diaphorase inhibition or chemical oxidation counter-screen. diaphorase resazurin-to-resorufin fluorescence, NADH, 16 min; bacterial (C. kluyveri) enzyme, not human. hit rate 0.69% among 190,000. inhibition, % at 20 µM;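 active = primary screen inhibition at 20 µM above a set limit, cut at about 50% in these data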;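 note: plate controls were DMSO with full reaction for no effect and wells lacking NADH for full effect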
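Test system: bacterial diaphorase enzyme (C. kluyveri); Quantity: 0.14 U/mL diaphorase, enzyme working solution; Times: reaction incubation of 16 min at room temperature; Measured by: fluorescence of resorufin formed from resazurin, Ex 544/Em 590 nm; Benchmarks: positive control minus NADH, DMSO neutral control.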
* marks the source's active call; other numbers are inactive results; i = inactive; · = not tested or not shown.

SMILES	Cl transport mod	WT yeast gro inh	Diaph act CS	ROMK primary	Lmaj promast	Diaphorase inh
O=C(CCCN1C(=O)/C(=C\c2cccs2)SC1=S)Nc1ccccn1	-0.24	-1	0.9	-0.051	8	14
Oc1ccc2ccccc2c1N=Nc1ccccn1	3	11	0.8	-0.33	100*	17
CCCC(=O)NC(NC(=S)Nc1ccc(N=Nc2ccccc2)cc1)C(Cl)(Cl)Cl (stereo not given)	-0.5	8	0.9	·	57*	8
CCOC(=O)CSc1nc(C)nc2c1sc1nc(C)c(C(C)=O)c(-c3ccc(OC)cc3)c12	-0.68	4	0.9	-0.9	85*	6
Nc1c(C(O)(C(F)(F)F)C(F)(F)F)ccc2ccccc12	0.63	0	0.7	·	100*	31
CC1=NN(C(=O)CSCc2ccccc2)C(O)(c2ccc(F)cc2)C1 (stereo not given)	-0.87	-4	1.1	0.67	99*	-6
Cc1cc(C)nc(/N=C(\N)Nc2ccc(-c3ccccc3)cc2)n1	0.19	7	1	-1.7	98*	-4
O=[N+]([O-])c1cccc(N/N=C/c2cccc(O)c2O)c1	-0.85	62*	0.5	0.18	90*	52*
C=CCc1ccccc1OCCNCCCOC	0.65	-6	0.9	0.019	83*	11
C=CCc1ccc(OCCCCN2CCC(C)CC2)c(OC)c1	-0.86	11	1	·	89*	4
Cc1ccccc1OCC(=O)OCC(=O)NCc1cccs1	·	16	1	0.052	-8	3
Cc1ccc(NC(=O)CSc2nnc(-c3ccco3)c(-c3ccco3)n2)cc1	-0.95	1	0.5	·	96*	48
Cc1cc(C(=O)C(C)Sc2cccc[n+]2[O-])c(C)n1-c1ccc(Cl)cc1 (stereo not given)	0.46	-15	0.9	-0.4	97*	15
COc1ccc(C2Nc3cccc4cccc(c34)N2)cc1	0.9	12	0.5	0.13	9	52*
COc1cccc(NC(=O)N2CCN(c3nnnn3-c3ccccc3)CC2)c1	0.02	1	0.8	-0.39	17	16
CCOC(=O)CNC=C(C(=O)OCC)C(=O)OCC	0.22	18	0.9	·	-6	8
c1ccc(-c2ccc(CN3C[C@@H]4C(c5ccccc5)C5(c6ccccc6)CC4(C5)[C@H]3c3ccccc3)cc2)cc1 (stereo not given in full)	0.46	·	·	·	·	·
CC(C)(C)NC(=O)CSc1nc2ccc(NC(=O)CSc3nnc(N)s3)cc2s1	-0.56	-15	0.8	-0.12	71*	19
CSc1ccc(S(=O)(=O)N2CCN(Cc3ccc4c(c3)OCO4)CC2)cc1	0.078	30	0.8	·	82*	24
CCN1C(=O)c2cccc3c(S(=O)(=O)NCC4CCCO4)ccc1c23 (stereo not given)	1.7	·	·	·	·	·
CCOc1cc2c(cc1OCC)C(c1ccccc1)N(c1ccccc1)C(=O)C2 (stereo not given)	0.07	18	0.8	-0.26	81*	16
Cc1csc(NC(=O)C2CCN(S(=O)(=O)c3cccs3)CC2)n1	-0.97	-2	1	0.19	27	4
CC(C)C(NC(=O)C1CCCCC1)C(=O)NCCc1ccccc1 (stereo not given)	-0.6	-3	0.9	0.66	8	6
O=C1c2ccccc2C(=O)N1OCc1cccc(Cl)c1	1.3	-4	0.8	-0.56	-2	18
CC(O)C(=O)N/N=C/c1cccc(Cl)c1Cl (stereo not given)	0.73	-2	0.9	·	-1	8
SMILES	Cl transport mod	WT yeast gro inh	Diaph act CS	ROMK primary	Lmaj promast	Diaphorase inh
O=C(c1cnc(-c2ccccc2)s1)c1ccc(Cl)cc1Cl	-0.16	64*	0.8	·	-2	20
S=C(Nc1ccccc1)N1CCN(c2ccccn2)CC1	0.35	5	1	0.066	-10	-1
CC1CCC(C(C)C)C(OCC(O)CN2CCOCC2)C1 (stereo not given)	-1	·	0.9	·	8	10
OCCC1CN(CC#Cc2ccccc2)CCN1C1CCCC1 (stereo not given)	-0.48	-1	0.9	·	23	10
CC(=O)NC(CC(=O)NC12CC3CC(CC(C3)C1)C2)c1ccccc1 (stereo not given)	-0.46	11	0.8	·	63*	17
COc1ccc(/C=C2/SC(=O)N(CCNC(=O)C3COc4ccccc4O3)C2=O)cc1 (stereo not given)	-0.51	9	0.9	·	-2	7
Cc1cc(C)c(C)c(S(=O)(=O)N2CCN(c3ccc(O)cc3)CC2)c1C	-0.0078	13	0.7	0.67	55*	27
Cc1cc(C)c(COc2ccc(/C=N/n3c(C)n[nH]c3=S)cc2)c(C)c1	2	91*	0.9	-0.049	2	10
O=C(c1cc2c(s1)CCCC2)N1CCN(C(=O)C2CCCO2)CC1 (stereo not given)	·	10	0.9	0.55	-1	11
O=C(OCC(=O)N1CCc2ccccc21)c1c2c(nc3ccccc13)CCCCC2	-2.4	34	0.7	·	91*	30
Nc1[nH]nc2ncc3cc4ccccc4nc3c12	1.8	-1	0.5	2.1	3	55*
CC(=O)/C(CN1CCCCC1)=N\O	0.99	-4	1	·	-4	-5
CCOC(=O)c1c(C)[nH]c(C2=NNC(=Nc3ccccc3)SC2)c1C	1.8	65*	0.9	·	-10	6
COc1ccc(C(=O)Nc2c(C(C)(C)C)nn(C)c2C(C)(C)C)cc1	-0.51	·	·	·	·	·
O=C(O)c1ccc(Sc2nnnn2-c2ccccc2)c([N+](=O)[O-])c1	1.4	-1	0.9	·	-6	11
CC(=O)Nc1ccc(S(=O)(=O)NCC(=O)OCC(=O)NC23CC4CC(CC(C4)C2)C3)cc1	0.62	-13	0.8	·	51*	16
CCCCC1C2=C(CC(C)(C)CC2=O)OC2=C1C(=O)CC(C)(C)C2	-1.2	-2	0.8	·	17	19
OCCCCNCc1ccc(OCc2ccc(Cl)cc2)cc1	-0.3	24	1.1	-2.1	100*	-14
COc1cc2c3nnc(-c4ccc(F)cc4)c-3cn(Cc3ccccc3F)c2cc1OC	i	-54	1.2	-4*	-4	-25
Cc1cc(C)n2nc(SC(C)C(=O)Nc3ccc(Cl)cn3)nc2n1 (stereo not given)	-0.021	-23	0.3	-0.4	5	66*
COc1cccc(-c2cc(C(F)(F)F)n3nc(C(=O)N4CCCCC4c4cccnc4)cc3n2)c1 (stereo not given)	-0.44	27	0.8	-0.38	89*	21
O=C(C1CC(c2ccc(F)cc2)=NO1)N1CCN(Cc2ccccc2)CC1 (stereo not given)	·	14	1	·	89*	-3
Cc1cc(C)c2cc(C#N)c(NCCNC(=S)NCCCN3CCOCC3)nc2c1	·	0	1	0.83	2	0
